In the library only some 1.6% were active in any assay of this set; here they are far more common.
VIM-2 inhibitor: blocks Pseudomonas aeruginosa VIM-2 metallo-beta-lactamase | purified VIM-2, nitrocefin hydrolysis, epi-absorbance fluorescence | inhibition, % at 5.6 µM | AID 1527 | hit rate 0.89% among 290,000;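 active = inhibition above the mean of all tested compounds plus 3 SD, cutoff set per screening run, cut at about 7.5% in these data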;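 note: red hydrolysis product quenches plate fluorescence so inhibitors raise well fluorescence; 0% = enzyme with DMSO and 100% = DMSO without enzyme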
DNA FID counter: displaces DNA intercalator in HCV helicase counter-screen; inhibition, % at 7.9 µM; DNA fluorescent intercalator displacement, fluorescence; hit rate 0.17% among 290,000; AID 1845; in the data active = inhibition above about 37%;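 note: 0% = vehicle and 100% = reference compound; higher means more ethidium bromide displaced from hairpin DNA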
HCV core dimer: HCV core protein dimerization inhibition; TR-FRET GST/Flag-core106 dimerization, 1536-well; inhibition, % at 5 µM; hit rate 0.33% among 300,000;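 active = inhibition above the mean of all tested compounds plus 3 SD, set per screening campaign, cut at about 45% in these data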
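Assay system: Tagged HCV core106 pair (GST and Flag) | Buffer or medium: KF-containing HEPES buffer, pH 7.45, DTT, CHAPS, BSA | Also added: Eu donor and XL665 acceptor anti-tag antibodies | Dosing: One concentration, 5 µM, in 0.5% DMSO | Timing: 4 h at 22.5 °C | Technique: TR-FRET 671 and 617 nm emission | Repeats: Singlicate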
IMP-1 inh: blocks Pseudomonas aeruginosa IMP-1 metallo-beta-lactamase | purified IMP-1, nitrocefin hydrolysis, epi-absorbance fluorescence | inhibition, % at 5.6 µM | hit rate 0.45% among 290,000;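 active = inhibition above the mean plus 3 SD of all compounds in the same screening run, cut at about 4.5% in these data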;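 note: 0% = IMP-1 with DMSO and 100% = DMSO wells lacking enzyme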
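Test system: recombinant IMP-1 enzyme, purified / Medium: HEPES buffer pH 7.1 with ZnSO4 and Brij 35 / Doses: single dose, 5.6 µM / Times: 25 °C, 15 min preincubation, 25 min reaction / Detection: Epi-absorbance via hydrolysed-nitrocefin quenching of white-plate fluorescence, 480/530 nm, EDTA stop / Evaluation: percent inhibition from optical density relative to buffer-blank wells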
Numbers without * were called inactive.

For COc1cc(/C=N\NC(=O)c2sc(N)nc2C)cc(OC)c1OC the results were VIM-2 inhibitor -6, DNA FID counter -10, HCV core dimer 4 and IMP-1 inh -4.
O=C(Nc1cccc(Cl)c1)c1cccc(N2C(=O)C3CC=CCC3C2=O)c1 (configuration not stated) was read as VIM-2 inhibitor 1, DNA FID counter -11, HCV core dimer -3 and IMP-1 inh 18*.
For O=C(O)c1cccc(N/N=C/c2cc(Br)cc(Br)c2O)c1 the results were VIM-2 inhibitor -2, DNA FID counter -11, HCV core dimer 1 and IMP-1 inh -2.
`CC1(C)Cc2c(C#N)c(NCc3ccco3)nc(-c3ccco3)c2CO1` gave VIM-2 inhibitor 0, DNA FID counter -16, HCV core dimer 52* and IMP-1 inh -1.
For CCN(Cc1ccccc1)S(=O)(=O)c1ccc(C(=O)N2CCN(c3nc4ccccc4s3)CC2)cc1 the results were VIM-2 inhibitor -1, DNA FID counter 2, HCV core dimer 22 and IMP-1 inh -1.
For CCOC(=O)c1ccc(N2C(=O)C3C(C2=O)C(C(=O)c2ccc(Cl)cc2)N2CCCC32)cc1 (configuration not stated) the results were VIM-2 inhibitor -4, DNA FID counter -18, HCV core dimer 74* and IMP-1 inh -3.
Screening COC1OC(COC(=O)CNC(=O)OC(C)(C)C)C(O)C(O)C1O (configuration not stated) returned VIM-2 inhibitor 1, DNA FID counter 2, HCV core dimer -3 and IMP-1 inh -3.
`COc1cc(Nc2cc(C)nc3ncnn23)cc(OC)c1OC` gave VIM-2 inhibitor 4, DNA FID counter 2, HCV core dimer -2 and IMP-1 inh -3.
Screening CCc1cc(=O)oc2cc(C)cc(OCC(=O)NCc3cccnc3)c12 returned VIM-2 inhibitor 6, DNA FID counter -22, HCV core dimer 0 and IMP-1 inh -4.
Cc1ccc2oc(=O)c3cc(C(=O)NCCCN4CC(C)CC(C)C4)sc3c2c1 (configuration not stated) was read as VIM-2 inhibitor 10*, DNA FID counter 20, HCV core dimer 0 and IMP-1 inh -2.
Screening Cc1ccccc1-c1nn(-c2ccc(F)cc2F)cc1CNCCN(C)C returned VIM-2 inhibitor -2, DNA FID counter 22, HCV core dimer -5 and IMP-1 inh -2.
`CCn1c2ccccc2c2cc(NC(=O)COC(=O)c3ccc(NC(=O)CC#N)cc3)ccc21` gave HCV core dimer 74*.
COc1ccccc1CCN1CCCC(CN(C)CC(C)(C)CO)C1 (configuration not stated) was read as VIM-2 inhibitor -1, DNA FID counter 3, HCV core dimer -2 and IMP-1 inh -2.
For O=C(Cn1c(=O)c2cccn2c2ccccc21)NCCc1ccc(Cl)cc1 the results were VIM-2 inhibitor 3, DNA FID counter -25, HCV core dimer -4 and IMP-1 inh 13*.
`O=C(O)C(Cc1ccccc1)N1C(=O)c2ccccc2C1=O` (configuration not stated) gave VIM-2 inhibitor -4, DNA FID counter -7, HCV core dimer -5 and IMP-1 inh 0.
Screening COc1ccnc(Oc2ccc(F)cc2)c1C(=O)N/C=N/OCc1ccc(F)cc1 returned VIM-2 inhibitor 2, DNA FID counter -11, HCV core dimer -6 and IMP-1 inh 1.
COc1ccc(CCn2c(-c3ccco3)nc3nc4ccccc4nc32)cc1 was read as VIM-2 inhibitor -3, DNA FID counter -6, HCV core dimer 56* and IMP-1 inh -4.
O=C(NCc1cccs1)C1CCCN(c2nc3ccccc3o2)C1 (configuration not stated) was read as VIM-2 inhibitor 1, DNA FID counter -2, HCV core dimer -1 and IMP-1 inh 4.8*.
Screening COc1ccc(OC)c(/C=C2\SC(=S)N(NS(=O)(=O)c3ccccc3)C2=O)c1 returned VIM-2 inhibitor -2, DNA FID counter -21, HCV core dimer -2 and IMP-1 inh -1.
For COc1ccc(-c2cc3c(=O)n(CC(=O)NCCCN4CCC(N5CCCCC5)CC4)ncn3n2)cc1 the results were VIM-2 inhibitor 3, DNA FID counter 40*, HCV core dimer -18 and IMP-1 inh -2.
O=C(O)Cc1sc(NC2CCCCC2)nc1-c1ccc(Cl)cc1 was read as VIM-2 inhibitor 0, DNA FID counter -27, HCV core dimer -12 and IMP-1 inh 5.3*.
Screening Cc1ccc(CNC(=O)COC(=O)c2ccc(Br)cc2)cc1 returned VIM-2 inhibitor -4, DNA FID counter -1, HCV core dimer 5 and IMP-1 inh -3.
